Assay outcomes (PubChem)
Shown is part of a subset that was picked to be rich in hits.
HUVEC prolif 384: human endothelial cell proliferation inhibition. 1.1% of 86,000 active. viability, % at 10 µM (by protocol). AID 648. HUVEC proliferation, CellTiter-Glo luminescence, 72 h; active compounds read low;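 active = viability at or below 30%; inactive = viability above 30%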;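 also: 100% = median luminescence of DMSO-only cell control wells on each plate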
bCat KO growth: beta-catenin-lacking colon tumor cell growth suppression; HCT116 beta-catenin knockout viability, CellTiter-Glo, 60 h; active compounds read low; viability, % at 10 µM; 1.5% of 140,000 active; AID 818;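 active = viability at or under a set limit, the compound median less 4 SD, cut at about 6% in these data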;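 also: 0% = Hyamine 1622 control at 20 µM and 100% = untreated cell control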
Lung fibro prol: blocks proliferation of human lung fibroblasts; LL 47 human lung fibroblast viability, ATP luminescence; active compounds read low; viability, % at 10 µM; 1.1% of 85,000 active; AID 719;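 active = viability at or below 50% in the single dose screen; inactive = viability above 50%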;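 also: compound exposure lasted 72 h before the ATP readout; 100% = median luminescence of untreated cell-only wells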
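Material: Human LL 47 lung fibroblast cells | Input: 1,150 cells/well | Buffer or medium: IMEM plus 15% FBS | Compound dosing: 0.1% DMSO in all compound wells | Times: Overnight cell rest, 72 h compound treatment at 37 °C | Signal: CellTiter-Glo luminescence measuring cellular ATP | Measure: % viability versus median cells-only luminescence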
PTEN del growth: suppresses growth of cells with PTEN deletion; HCT116 PTEN-null viability, CellTiter-Glo, 60 h; active compounds read low; viability, % at 10 µM; 1.2% of 140,000 active; AID 827;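 active = viability at or below a set limit, 4 SD under the median of all tested compounds, cut at about 3.7% in these data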;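 also: PTEN knockout HCT116 line with beta catenin targeted HCT116 as companion control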
H69AR growth 86K: growth inhibitors of human H69AR lung tumor cells; AID 598; viability, % at 10 µM; 6% of 85,000 active; H69AR lung tumor viability, ATP luminescence, 72 h; active compounds read low;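 active = viability at or below 40%; inactive = viability above 40%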;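 also: multidrug resistant small cell line overexpressing MRP-1 efflux transporter; 100% = mean luminescence of untreated control wells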
The depositor's hits bear a star; x = no result shown.

SMILES	HUVEC prolif 384	bCat KO growth	Lung fibro prol	PTEN del growth	H69AR growth 86K
O=C(CN1CCOCC1)N1CCN(S(=O)(=O)c2ccccc2)C1c1ccccc1 (stereo not drawn)	98	84	91	88	61
CC1(C)Cc2c(sc3nc(-c4ccccc4)oc(=O)c23)CO1	x	90	x	86	x
Cc1ccc(-c2noc(CCC(=O)NCCCN3CCN(c4cccc(Cl)c4)CC3)n2)cc1	23*	7	57	5	37*
CCCn1c(NC(=O)C2CCN(S(=O)(=O)c3cccs3)CC2)nc2ccccc21	72	10	65	8	39*
COC(=O)CSc1nc(NC#N)nc(NC(C)C)n1	95	98	100	105	98
CCCCOc1cccc(C(=O)Nc2ccc(N3CCN(CC)CC3)cc2)c1	72	24	79	33	43
Cc1cc(C)n(-c2nc(N(c3ccccc3)c3ccccc3)nc(-n3nc(C)cc3C)n2)n1	37	21	38*	19	12*
CCOc1cc(CNC2CCCC2)cc(Cl)c1OCc1ccc(F)cc1	x	0.9*	x	0.9*	x
CCOc1ccc(C(=O)Nc2ccc(NC(=O)c3ccco3)c(Cl)c2)cc1Cl	31	15	66	13	14*
Cc1ccc(C2=NN(C(=O)CCl)C(c3cccs3)C2)o1 (stereo not drawn)	x	3.6*	x	2.1*	x
Cc1ccc(N=Cc2c(O)n(-c3ccc4c(c3)OCO4)c(=O)c3ccccc23)cc1	21*	48	72	8	9.1*
Cc1cc(NCCOCCO)n2ncc(-c3ccc(Cl)cc3)c2n1	41	28	41*	19	22*
CC(C)c1ccc2oc(=O)cc(CN3CCN(c4ccc(F)cc4)CC3)c2c1	70	60	92	65	69
COc1ccc(-c2nc3ccc([N+](=O)[O-])cc3[nH]2)cc1	x	76	x	73	x
O=C(CSc1nnc(-c2ccccc2)c(-c2ccccc2)n1)Nc1ccc(Br)cn1	x	30	x	42	x
Cc1[nH]n(-c2ccccc2)c(=O)c1/C=N/NC(=O)c1cccc([N+](=O)[O-])c1	x	2.4*	x	2.6*	x
Cc1ccc(-c2csc(NC(=O)c3ccc4c(=O)n5c(nc4c3)CCCCC5)n2)cc1	x	39	x	32	x
CC1(C)CC(=O)C2=C(C1)OC1=C(C(=O)CC(C)(C)C1)C2c1ccc(O)cc1O	25*	2.1*	17*	1.8*	2.2*
CC(C)c1cc(C(=O)Nc2sc3c(c2C#N)CCC3)no1	65	38	84	37	26*
COC(=O)c1cc(=O)n(CCc2ccccc2)c(=Nc2ccc(F)cc2)s1	54	10	88	8	1.3*
CCOc1ccc(Br)cc1/C(C)=N\NC1=NCCN1	58	14	52	15	18*
Cc1ccc(OCC(=O)Nc2ccc(F)cc2)cc1C	102	104	99	97	96
O=C(COC(=O)CCS(=O)(=O)c1ccc(Cl)cc1)NCCc1ccccc1	x	82	x	96	x
Cc1ccc(Cn2ccc(NC(=O)c3nn(C)cc3[N+](=O)[O-])n2)cc1	x	5.0*	x	2.6*	x
CCC(=O)N(Cc1c(C)nn(-c2ccccc2)c1Cl)c1ccc(Cl)cc1	x	63	x	59	x
SMILES	HUVEC prolif 384	bCat KO growth	Lung fibro prol	PTEN del growth	H69AR growth 86K
Clc1cccc(-c2cc3nc4c(c(N5CCNCC5)n3n2)CCCC4)c1	1.1*	1.5*	1.9*	1.0*	1.9*
CCOc1ccccc1C(=O)N1CCN(C(c2ccccc2)c2ccccc2)CC1	x	72	x	69	x
CC(C)(C)c1ccc(OCCC(=O)Nc2cccc(S(=O)(=O)N3CCCCC3)c2)cc1	x	75	x	75	x
O=C(CCN1CCc2ccccc21)c1ccc2c(c1)OCCO2	101	12	95	12	92
Cc1cc(C(F)(F)F)n2nc(C)c(-c3ccc(Cl)cc3)c2n1	x	88	x	98	x
Cc1ccc(OCC(=O)NNC(=O)C(=O)N2CCCC2)c(C)c1	x	104	x	100	x
CON(c1nc(Cl)nc(N(C)C)n1)S(=O)(=O)c1ccccc1Cl	90	86	91	90	22*
COc1cccc(CNCCc2c[nH]c3ccccc23)c1OCc1ccc(F)cc1	x	1.4*	x	1.2*	x
